Laboratory results: ChEMBL document CHEMBL1139963, “Boswellic acids and glucosamine show synergistic effect in preclinical anti-inflammatory study in rats” (2007)
The source made the active and inactive calls. The calls are words filed in the database; no cut-off is given here.

Tests used:
Rattus norvegicus [1] = experiment: Antiinflammatory activity against carrageenan-induced paw edema in Wistar rat assessed as reduction of paw edema at 250 mg/kg after 3 hrs relative to control; type: functional
Summary of the method: (§1)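 Rats, five per group, were dosed orally with suspensions in 2% gum acacia. After 45 min, freshly prepared 10 mg/ml carrageenan was injected subplantar into the left hind paw, with saline in the contralateral paw. Paw volume was measured by volume differential meter immediately and hourly to 4 h. Percent protection was calculated versus control. Data are means ± SE, analysed by Student's t-test.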

Rattus norvegicus [2] = experiment: Antiinflammatory activity against carrageenan-induced paw edema in Wistar rat assessed as reduction of paw edema at 250 mg/kg after 4 hrs relative to control; type: functional; summary of the method: as §1
Rattus norvegicus [3] = experiment: Antiarthritic activity against Mycobacterium tuberculosis-induced rat arthritic model assessed as inhibition of chronic phase inflammation at 250 mg/kg relative to control; type: functional
Summary of the method: (§2)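 Adjuvant arthritis in rats, five per group. A 5 mg/ml suspension of heat-killed Mycobacterium tuberculosis in liquid paraffin was injected subplantar into the left hind foot. Oral dosing ran from one day before immunization to day 13. Paw volume was measured on alternate days, and percent change was calculated versus the vehicle control. The chronic phase begins after day 8. Data are means ± SE, analysed by Student's t-test.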

Rattus norvegicus [4] = experiment: Antiinflammatory activity against carrageenan-induced paw edema in Wistar rat assessed as reduction of paw edema at 100 mg/kg relative to control; type: functional; parameters: scale not given: the % may be the effect or the level left; summary of the method: as §1
Rattus norvegicus [5] = experiment: Antiarthritic activity against Mycobacterium tuberculosis-induced rat arthritic model assessed as inhibition of acute phase inflammation at 100 mg/kg relative to control; type: functional, organism-based; parameters: dose 100 mg/kg; summary of the method: as §2
Rattus norvegicus [6] = experiment: Antiarthritic activity against Mycobacterium tuberculosis-induced rat arthritic model assessed as inhibition of chronic phase inflammation at 100 mg/kg relative to control; type: functional, organism-based; parameters: dose 100 mg/kg; summary of the method: as §2
Rattus norvegicus [7] = experiment: Antiinflammatory activity against carrageenan-induced paw edema in Wistar rat assessed as reduction of paw edema at 250 mg/kg relative to control; type: functional, organism-based; parameters: dose 250 mg/kg; summary of the method: as §1
Rattus norvegicus [8] = experiment: Antiarthritic activity against Mycobacterium tuberculosis-induced rat arthritic model at 250 mg/kg relative to control; type: functional, organism-based; parameters: dose 250 mg/kg; summary of the method: as §2

Structure (SMILES) | inhibition in vivo at 250 mg/kg (Rattus norvegicus [1]) [%] | inhibition in vivo at 250 mg/kg (Rattus norvegicus [2]) [%] | inhibition in vivo at 250 mg/kg (Rattus norvegicus [3]) [%] | Activity (Rattus norvegicus [4]) [%] | Activity (Rattus norvegicus [5]) | Activity (Rattus norvegicus [6]) | Activity (Rattus norvegicus [7]) | Activity (Rattus norvegicus [8])
C[C@H]1[C@H](C)CC[C@]2(C)CC[C@]3(C)C(=CC[C@@H]4[C@@]5(C)CC[C@@H](O)[C@](C)(C(=O)O)[C@@H]5CC[C@]43C)[C@H]12 [BOSWELLIC ACID] | 28.6 | 25.8 | 36.4 |  |  |  |  | 
CC(C)Cc1ccc([C@H](C)C(=O)O)cc1 [DEXIBUPROFEN] |  |  |  | 55.64 | Active | Active |  | 
C[C@H]1[C@H](C)CC[C@]2(C)CC[C@]3(C)C(=CC(=O)[C@@H]4[C@@]5(C)CC[C@@H](O)[C@](C)(C(=O)O)[C@@H]5CC[C@]43C)[C@H]12 |  |  |  |  |  |  | Active | Active
N[C@@H]1[C@@H](O)[C@H](O)[C@@H](CO)O[C@H]1O [GLUCOSAMINE] | 15.2 | 16.1 | 21.6 |  |  |  |  | 
CC1(C)CC[C@]2(C)CC[C@]3(C)C(=CC[C@@H]4[C@@]5(C)CC[C@@H](O)[C@](C)(C(=O)O)[C@@H]5CC[C@]43C)[C@@H]2C1 | 28.6 | 25.8 | 36.4 |  |  |  |  | 
